Measurements from ChEMBL document CHEMBL1156659, “Cycloartane triterpenoids from Astragalus bicuspis” (J Nat Prod, 2008).

How the values were obtained:
Leishmania major = test: Antileishmanial activity against Leishmania major DESTO promastigotes after 72 hrs; format: functional, organism-based
In short: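 Log-phase promastigotes grown at 22-25 °C in RPMI-1640 with 10% heat-inactivated FBS, seeded at 1 × 10^6 cells/mL. Compounds were taken from a 1 mg/mL stock (DMSO, then complete medium), serially diluted, and incubated 21-22 °C for 72 h. Viable parasites were counted microscopically in a Neubauer chamber, and IC50 was derived by curve fitting. Run in duplicate.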

NIH3T3 = test: Cytotoxicity against mouse 3T3 cells after 72 hrs by MTT assay; format: cell-based
In short: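 Mouse fibroblasts were kept in DMEM with 5% FBS, penicillin and streptomycin at 37 °C under 5% CO2, seeded at 3 × 10^4 cells/mL, and left overnight. Fresh medium holding a compound concentration series was added for 72 h. MTT (2 mg/mL) was added for 4 h, then DMSO, and formazan was read at 540 nm. The value is the concentration giving 50% growth inhibition.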

[1] = Mus musculus, NIH3T3, 72 h, read-out: IC50

Compound | IC50 (Leishmania major) | IC50 (NIH3T3; [1]) [µM] | IC50 (NIH3T3; nih3t3) [µmol]
C[C@@H]1C[C@@]2(O[C@H]3C[C@@]4(C)[C@@H]5C[C@H](O)[C@H]6C(C)(C)[C@@H](O[C@@H]7OC[C@@H](O)[C@@H](O)[C@H]7O)CC[C@@]67C[C@@]57CC[C@]4(C)[C@@H]13)O[C@H](O)[C@]1(C)O[C@H]21 | 64.35 µmol | > 100 | 
CC(C)(O)[C@@H]1CC[C@](C)([C@@H]2[C@@H](O)C[C@@]3(C)[C@@H]4C[C@H](O)[C@H]5C(C)(C)[C@@H](O)CC[C@@]56C[C@@]46CC[C@]23C)O1 | 108 µM | > 100 | 
C[C@@H]1[C@H](O)[C@@H](C)/C=C/C=C/C=C/C=C/C=C/C=C/C=C/[C@H](O[C@@H]2O[C@H](C)[C@@H](O)[C@H](N)[C@@H]2O)C[C@@H]2O[C@](O)(C[C@@H](O)C[C@@H](O)[C@H](O)CC[C@@H](O)C[C@@H](O)CC(=O)O[C@H]1C)C[C@H](O)[C@H]2C(=O)O [AMPHOTERICIN B] | 0.54 µmol |  | 
CO[C@H]1C[C@@H](C)[C@H]2[C@H](C[C@@]3(C)[C@@H]4C[C@H](O)[C@H]5C(C)(C)[C@@H](O[C@@H]6OC[C@@H](O)[C@@H](O)[C@H]6O)CC[C@@]56C[C@@]46CC[C@]23C)O1 | 93.65 µmol | 52.4 | 
N=C(N)c1ccc(OCCCCCOc2ccc(C(=N)N)cc2)cc1 [PENTAMIDINE] | 4.32 µmol |  | 
C[C@@H]1C[C@@H]([C@H](O)CC2CC(=O)NC(=O)C2)C(=O)[C@@H](C)C1 [CYCLOHEXIMIDE] |  |  | 0.912
CC(C)(O)[C@@H]1CC[C@](C)([C@H]2[C@@H](O)C[C@@]3(C)[C@@H]4C[C@H](O)[C@H]5C(C)(C)[C@@H](O[C@@H]6OC[C@@H](O)[C@H](O)[C@H]6O)CC[C@@]56C[C@@]46CC[C@]23C)O1 | 56.51 µmol |  | 19.51
